HKDC1 act: increases human hexokinase HKDC1 activity; recombinant HKDC1, G6PDH/diaphorase resazurin fluorescence; active compounds read low; activity change, negative = activation, % at 20 µM; 340,000 compounds, 0.056% hits; AID 493187;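 active = activation of 40% or more at 20 µM, a change of -40% or lower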
Target sequence (Q2TB90 whole entry, looked up): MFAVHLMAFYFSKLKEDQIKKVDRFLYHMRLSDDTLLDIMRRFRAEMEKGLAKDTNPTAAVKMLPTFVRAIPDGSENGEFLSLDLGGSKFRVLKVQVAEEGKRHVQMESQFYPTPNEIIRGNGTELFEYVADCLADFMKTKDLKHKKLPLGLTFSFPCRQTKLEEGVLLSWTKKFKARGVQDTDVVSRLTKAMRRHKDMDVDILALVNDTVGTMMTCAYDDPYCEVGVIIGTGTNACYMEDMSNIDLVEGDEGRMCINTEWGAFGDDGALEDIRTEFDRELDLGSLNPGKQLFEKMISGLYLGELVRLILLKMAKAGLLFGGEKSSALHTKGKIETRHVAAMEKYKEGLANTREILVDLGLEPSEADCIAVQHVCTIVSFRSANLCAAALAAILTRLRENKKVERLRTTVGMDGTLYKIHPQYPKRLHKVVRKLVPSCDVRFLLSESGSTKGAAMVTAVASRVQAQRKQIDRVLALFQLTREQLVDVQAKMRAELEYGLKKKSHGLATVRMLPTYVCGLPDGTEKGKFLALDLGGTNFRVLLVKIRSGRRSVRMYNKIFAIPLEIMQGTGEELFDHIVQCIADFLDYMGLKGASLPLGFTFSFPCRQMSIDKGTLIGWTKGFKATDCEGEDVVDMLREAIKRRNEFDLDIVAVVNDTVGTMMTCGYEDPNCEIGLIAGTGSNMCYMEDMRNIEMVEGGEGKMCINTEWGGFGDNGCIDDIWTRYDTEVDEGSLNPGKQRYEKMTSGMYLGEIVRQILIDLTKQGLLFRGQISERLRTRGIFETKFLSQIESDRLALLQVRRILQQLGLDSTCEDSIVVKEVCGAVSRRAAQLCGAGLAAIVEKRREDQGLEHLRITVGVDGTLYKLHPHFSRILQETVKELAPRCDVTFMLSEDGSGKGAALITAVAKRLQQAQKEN
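system = in-house human HKDC1 enzyme, G6PDH and diaphorase coupling enzymes | amount = HKDC1 5 µg/mL | measured by = resorufin fluorescence from 100 µM resazurin, NADP 1 mM, Ex 525/Em 613 nm | times = enzyme reaction 90 min, room temperature, in dark | doses = single compound dose of 20 µM, 1% DMSO final | medium = Tris/MgCl2 buffer, pH 8.0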
The depositor's hits bear a star. Not all results are given here.

Results for CC(=O)Nc1ccc(S(=O)(=O)NCCC(=O)OC(C)C(=O)c2ccc(C)cc2)cc1 (centres undefined) ?
HKDC1 act: 35.4

How did O=C(O)C(Cc1ccccc1)N1C(=O)/C(=C/C=C/c2ccco2)SC1=S (centres undefined) do in these assays?
HKDC1 act: 37.0

How did CN(C)c1ccc(Cc2cc3c(O)ccc(O)c3cc(Cc3ccc(N(C)C)cc3)c2=O)cc1 do in these assays?
HKDC1 act: 60.4

How did Cc1nc2c3cc(F)ccc3n(Cc3ccccc3)c2s1 do in these assays?
HKDC1 act: -60.2*

How did O=S(=O)(O)c1ccc(O)c2cc(Nc3ccccc3)ccc12 do in these assays?
HKDC1 act: 64.6

How did Cc1ccc(N=C2C(=S)N(c3ccc(C)cc3)C(=N)N2/N=C/c2ccc(Cl)cc2)cc1 do in these assays?
HKDC1 act: -119.5*

Results for C=CC(=O)N1C/C(=C/c2ccccc2)C(=O)/C(=C\c2ccccc2)C1 ?
HKDC1 act: 37.5

What do the screens show for `O=C(O)CSc1cc(NS(=O)(=O)c2cccc([N+](=O)[O-])c2)c2ccccc2c1O`?
HKDC1 act: 59.5

Results for C[n+]1c(-c2ccccc2)cc2c(=Cc3ccccc3)c3ccccc3n21 ?
HKDC1 act: 41.9

Results for N=C1/C(=C\c2coc3ccccc3c2=O)C(=O)N=C2SC(c3ccncc3)=NN12 ?
HKDC1 act: 44.9

Results for O=S(=O)(NC1c2cccc3cccc(c23)C1N1CCNCC1)c1ccccc1 (centres undefined) ?
HKDC1 act: -55.8*

Results for COc1ccc2[nH]c(=O)c(CN(C3CCCCC3)C(c3nnnn3Cc3ccco3)C(C)C)cc2c1 (centres undefined) ?
HKDC1 act: 36.9

What do the screens show for `O=c1oc2cc(Oc3c([N+](=O)[O-])cc(C(F)(F)F)cc3[N+](=O)[O-])ccc2c2c1CCCC2`?
HKDC1 act: 40.1

What do the screens show for `Cc1ccc(S(=O)(=O)N(C(=O)c2ccco2)c2cc3sc(=O)oc3c3ccccc23)cc1`?
HKDC1 act: 36.9

Results for CSc1nc(N)nc2c1ncn2CC(=O)N[C@H](C)c1cccc2ccccc12 ?
HKDC1 act: -55.5*

How did O=S(=O)(Nc1cc(Sc2ncn[nH]2)c(O)c2ccccc12)c1ccccc1 do in these assays?
HKDC1 act: 54.6

How did Cn1c2ccccc2c2ccc3c(c21)C(=O)C=CC3=O do in these assays?
HKDC1 act: 37.5

How did C/C(=N\NC(=O)c1c(C)nc2ccccn12)c1ccc(O)cc1O do in these assays?
HKDC1 act: -45.1*

Results for O=C1OC(c2ccc3ccccc3c2O)(c2ccc3ccccc3c2O)c2ccccc21 ?
HKDC1 act: 36.0

Results for O=C(N/N=C1/C(=O)c2cccc3cccc1c23)c1ccc(Cl)cc1 ?
HKDC1 act: 43.5

How did COCCN(C(=O)COC(=O)c1cc2c(s1)CCC2)c1c(N)n(Cc2ccccc2)c(=O)[nH]c1=O do in these assays?
HKDC1 act: 35.1

How did CCC(Sc1nc(C)cc(C)n1)C(=O)NC1=NN=C(c2ccc(C)cc2)CS1 (centres undefined) do in these assays?
HKDC1 act: -149.5*

How did COC(=O)CCC(=O)OC1(C)C(=O)C2=CN(c3ccccc3)C(c3ccc(OC)cc3)=CC2=C(Br)C1=O (centres undefined) do in these assays?
HKDC1 act: 38.2

What do the screens show for `COc1cccc2c1C(=O)C=C(C)C2=O`?
HKDC1 act: -43.4*

How did Cc1cc2cc(CCNC(=O)c3ccc(S(=O)(=O)N4CCOCC4)cc3)c(=O)[nH]c2cc1C do in these assays?
HKDC1 act: 41.4

What do the screens show for `CCN(CC)c1ccc(C(=C2C=CC(=[N+](CC)CC)C=C2)c2ccc(N(CC)CC)cc2)cc1`?
HKDC1 act: 53.7

Results for Cc1cc(C)nc(Nc2n[nH]c(-c3ccc(C(C)(C)C)cc3)n2)n1 ?
HKDC1 act: -51.1*

What do the screens show for `O=C1NN(c2ccccc2)C(=O)/C1=C/c1ccc(Sc2ccc(Cl)cc2)o1`?
HKDC1 act: 41.8
